Assay results: ChEMBL document CHEMBL1125740, “Heterocyclic quinones. 17. A new in vivo active antineoplastic drug: 6,7-bis(1-aziridinyl)-4-[[3-(N,N-dimethylamino)propyl]amino]-5,8- quinazolinedione” (J Med Chem, 1991)
“And” between values parts separate entries of the source, which are not always exact repeats. Equal values may be shown once.

Tests used:
[1] = tested on: B16; test: Compound was evaluated in vivo for antitumor activity against B16 melanoma after injecting the compound intravenously for total dose; assay type: functional, Mus musculus
[2] = tested on: B16; test: Compound was evaluated in vivo for antitumor activity against B16 melanoma after injecting the compound intravenously for change in body weight.; assay type: functional, Mus musculus
Procedure, shortened: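 30-60 mg tumor fragments implanted sc by trocar on day 0 into C57Bl/6-derived hosts (B16) or C3H/He-derived hosts (16/C). Drug given iv on days 6, 9 and 13 (B16) or 6, 9 and 12 (16/C), 10 mice per group. Tumors measured by caliper. T/C % taken from median tumor burden of treated vs control groups on day 15 (B16) or day 14 (16/C). Body weight change per mouse recorded at nadir.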

[3] = tested on: B16; test: Compound was evaluated in vivo for antitumor activity against B16 melanoma 1 after injecting the compound intravenously for percent T/C (value in parentheses indicates the day of evaluation); assay type: functional, Mus musculus
[4] = tested on: B16; test: Compound was evaluated in vivo for antitumor activity against B16 melanoma 1 after injecting the compound intravenously for median tumor burden; assay type: functional, Mus musculus
[5] = Compound was evaluated in vivo for antitumor activity against Glasgow osteogenic sarcoma after injecting the compound intravenously for percent T/C (value in parentheses indicates the day of evaluation); assay type: functional, Mus musculus
[6] = Compound was evaluated in vivo for antitumor activity against Glasgow osteogenic sarcoma after injecting the compound intravenously for median tumor burden; assay type: functional, Mus musculus
Procedure, shortened: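 Glasgow osteogenic sarcoma in C57Bl/6-derived hosts: 30-60 mg fragments implanted sc by trocar on day 0. Drug given iv on days 3, 6 and 9, 7 mice per group. Tumors measured by caliper. Median tumor burden recorded on day 10. Body weight change per mouse recorded at nadir. Toxicity-related deaths counted.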

[7] = tested on: M5076; test: Compound was evaluated in vivo for antitumor activity against M5076 after injecting the compound intravenously for toxicity related death.; assay type: functional, Mus musculus
[8] = tested on: L1210; test: Compound was evaluated in vivo for antitumor activity after intraperitoneal administration against L1210(935) for total dose at an optimal dose of 0.2 mg/kg/injection at 1-4 day schedule.; assay type: functional, Mus musculus
Procedure, shortened: (§1)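 L1210 leukemia, maintained in DBA/2 mice, was given ip as 10⁵ cells on day 0 to F1 hybrid or strain-of-origin mice over 18 g, in groups of 8. Dosing was ip from day 1, and mortality was checked daily. Median day of death counts dying mice only. %ILS = 100×(treated − control median day of death)/control median. Tumor-free survivors were counted on day 60. Weight change is g/mouse at nadir.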

[9] = tested on: L1210; test: Compound was evaluated in vivo for antitumor activity after intraperitoneal administration against L1210(935) for total dose at an optimal dose of 0.4 mg/kg/injection at 1-4 day schedule.; assay type: functional, Mus musculus; procedure, shortened: as §1
[10] = tested on: L1210; test: Compound was evaluated in vivo for antitumor activity after intraperitoneal administration against L1210(935) for total dose at an optimal dose of 0.5 mg/kg/injection at 1,4,7,11day schedule.; assay type: functional, Mus musculus; procedure, shortened: as §1
[11] = tested on: L1210; test: Compound was evaluated in vivo for antitumor activity after intraperitoneal administration against L1210(935)for change in body weight at an optimal dose of 0.25 mg/kg/injection at 1,4,7,11day schedule.; assay type: functional, Mus musculus; procedure, shortened: as §1
[12] = tested on: L1210; test: Compound was evaluated in vivo for antitumor activity after intraperitoneal administration against L1210(935)for change in body weight at an optimal dose of 0.5 mg/kg/injection at 1 day schedule.; assay type: functional, Mus musculus; procedure, shortened: as §1
[13] = tested on: L1210; test: Compound was evaluated in vivo for antitumor activity after intraperitoneal administration against L1210(935) for median day of death at an optimal dose of 0.5 mg/kg/injection at 1 day schedule.; assay type: functional, Mus musculus; procedure, shortened: as §1
[14] = tested on: L1210; test: Compound was evaluated in vivo for antitumor activity after intraperitoneal administration against L1210(935) for tumor free survivors at an optimal dose of 0.2 mg/kg/injection at 1-4 day schedule.; assay type: functional, Mus musculus; procedure, shortened: as §1
[15] = Compound was evaluated in vivo for antitumor activity against Lewis Lung cercinoma after injecting the compound intravenously for change in body weight.; assay type: functional, Mus musculus
Procedure, shortened: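 Lewis lung carcinoma: 10^6 cells implanted im into C57Bl/6-derived hosts. Drug given iv on days 5, 9 and 13, 10 mice per group. Median tumor burden and weight nadir recorded. Survivors were killed on day 19, and their lungs were fixed in Fekete solution so that macroscopic metastases could be counted.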

[16] = tested on: P388; test: Compound was evaluated in vivo for antitumor activity after intraperitoneal administration against P388/L-PAM(12) for median day of death at an optimal dose of 0.75 mg/kg/injection; assay type: functional, Mus musculus
[17] = tested on: P388; test: Compound was evaluated in vivo for antitumor activity after intraperitoneal administration against P388 (1303) for change in body weight at an optimal dose of 0.75 mg/kg/injection; assay type: functional, Mus musculus
[18] = tested on: P388; test: Compound was evaluated in vivo for antitumor activity after intraperitoneal administration against P388 (1313) for total dose at an optimal dose of 0.2 mg/kg/injection; assay type: functional, Mus musculus
[19] = tested on: P388; test: Compound was evaluated in vivo for antitumor activity after intraperitoneal administration against P388/L-PAM(14) for median day of death at an optimal dose of 0.25 mg/kg/injection at 1,4,7,11 day schedule.; assay type: functional, Mus musculus
[20] = tested on: P388; test: Compound was evaluated in vivo for antitumor activity after intraperitoneal administration against P388/L-PAM(14) for median day of death at an optimal dose of 0.4 mg/kg/injection at 1,2,3,4 day schedule.; assay type: functional, Mus musculus
[21] = tested on: P388; test: Compound was evaluated in vivo for antitumor activity after intraperitoneal administration against P388/L-PAM(14) for tumor free survivors at an optimal dose of 0.1 mg/kg/injection at 1,2,3,4 day schedule.; assay type: functional, Mus musculus
[22] = tested on: P388; test: Compound was evaluated in vivo for antitumor activity after intraperitoneal administration against P388/L-PAM(14) for tumor free survivors at an optimal dose of 0.25 mg/kg/injection at 1,4,7,11 day schedule.; assay type: functional, Mus musculus
[23] = tested on: P388; test: Compound was evaluated in vivo for antitumor activity after intraperitoneal administration against P388/L-PAM(14) for change in body weight at an optimal dose of 0.125 mg/kg/injection at 1,4,7,11 day schedule.; assay type: functional, Mus musculus
[24] = tested on: P388; test: Compound was evaluated in vivo for antitumor activity after intraperitoneal administration against P388/L-PAM(14) for change in body weight at an optimal dose of 0.5 mg/kg/injection at 1,4,7,11 day schedule.; assay type: functional, Mus musculus
[25] = tested on: P388; test: Compound was evaluated in vivo for antitumor activity after intraperitoneal administration against P388/L-PAM(14) for total dose at an optimal dose of 0.5 mg/kg/injection at 1,4,7,11 day schedule.; assay type: functional, Mus musculus
[26] = tested on: P388; test: Compound was evaluated in vivo for antitumor activity after intraperitoneal administration against P388 (1313) for total dose at an optimal dose of 1 mg/kg/injection; assay type: functional, Mus musculus
[27] = tested on: P388; test: Compound was evaluated in vivo for antitumor activity after intraperitoneal administration against P388 (1313) for tumor free survivors at an optimal dose of 1 mg/kg/injection on day 60; assay type: functional, Mus musculus
[28] = tested on: P388; test: Compound was evaluated in vivo for antitumor activity after intraperitoneal administration against P388 (1313) for change in body weight at an optimal dose of 0.5 mg/kg/injection; assay type: functional, Mus musculus
[29] = tested on: P388; test: Compound was evaluated in vivo for antitumor activity after intraperitoneal administration against P388 (1313) for % increase in life span at an optimal dose of 0.2 mg/kg/injection; assay type: functional; details: Mus musculus, P388, ip
[30] = tested on: P388; test: Compound was evaluated in vivo for antitumor activity after intraperitoneal administration against P388 (1313) for median day of death at an optimal dose of 0.25 mg/kg/injection; assay type: functional, Mus musculus

CN(C)CCCNc1ncnc2c1C(=O)C(N1CC1)=C(N1CC1)C2=O
Total dose [1]: 1.2 mg/kg
Change in body weight [2]: 0.9 g mouse-1 and 0.8 g mouse-1
T/C [3]: 76%
Tumor burden [4]: 27.8
T/C [5]: 0%
Tumor burden [6]: 40 mg
Toxicity [7]: 0
Total dose [8]: 0.8 mg/kg
Total dose [9]: 1.6 mg/kg
Total dose [10]: 2 mg/kg
Change in body weight [11]: 1.6 g mouse-1
Change in body weight [12]: 0.3 g mouse-1
Median day of death [13]: 14
Survivors [14]: 1
Change in body weight [15]: 0.6 g mouse-1 and 1.1 g mouse-1
Median day of death [16]: 15.5
Change in body weight [17]: 3.2 g mouse-1
Optimal dose [18]: 0.8 mg/kg
Median day of death [19]: 16.5
Median day of death [20]: 20
Survivors [21]: 0
Survivors [22]: 0
Change in body weight [23]: 0.8 g mouse-1
Change in body weight [24]: 0.7 g mouse-1
Total dose [25]: 2 mg/kg
Optimal dose [26]: 1 mg/kg
Survivors [27]: 0
Change in body weight [28]: 0 g mouse-1
ILS at 0.2 mg/kg [29]: 62%
Median day of death [30]: 19
